# According to ChEMBL document CHEMBL3232996, “Synthesis and biological evaluation of novel (123)I-labeled 4-(4-iodophenyl)butanoyl-L-prolyl-(2S)-pyrrolidines for imaging prolyl oligopeptidase in vivo” (Eur J Med Chem, 2014):
# Tests used:
# Blood [1] = test: Biodistribution in C57Bl/6JRccHsd mouse blood at 2.86 +/- 1.26 MBq, iv measured at 160 mins post dose pretreated with 50 umol/kg, ip prolyl oligopeptidase inhibitor KYP-2047 10 mins before compound dosing by SPECT analysis; format: ADME, organism-based; conditions: in vivo
# Outline: (§1)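 Organs excised at 5, 20, 40, 80 or 160 min and radioactivity gamma-counted as %ID/g (brain also as %ID). Blocking groups received KYP-2047 (50 µmol/kg, 10 mL/kg, 1% DMSO in 0.9% NaCl) i.p. 10 min before tracer. Mean ± SD, n = 2–4 per time point. Blocking compared by two-tailed Student's t test.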
# [2] = Fraction unbound in iv dosed C57Bl/6JRccHsd mouse plasma measured at 160 mins post dose pretreated with 50 umol/kg, ip prolyl oligopeptidase inhibitor KYP-2047 10 mins before compound dosing by SPECT analysis; format: ADME, organism-based
# Outline: (§2)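 Mice got tracer i.v., some after i.p. KYP-2047 (50 µmol/kg) 10 min before. Cardiac blood was collected at 20, 40, 80 or 160 min and spun 5 min at 2000 g into cells and plasma. Plasma was precipitated with acetonitrile and pellet and supernatant were gamma-counted. Activity in cells, protein-bound and free plasma is given as % of total blood activity, n = 3.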
# Spleen [3] = test: Biodistribution in C57Bl/6JRccHsd mouse spleen at 2.86 +/- 1.26 MBq, iv measured at 80 mins by SPECT analysis; format: ADME, organism-based; conditions: in vivo; outline: as §1
# Mus musculus [4] = test: Biodistribution in C57Bl/6JRccHsd mouse tongue at 2.86 +/- 1.26 MBq, iv measured at 80 mins post dose pretreated with 50 umol/kg, ip prolyl oligopeptidase inhibitor KYP-2047 10 mins before compound dosing by SPECT analysis; format: ADME, organism-based; conditions: in vivo; outline: as §1
# [5] = Plasma protein binding in iv dosed C57Bl/6JRccHsd mouse measured at 160 mins post dose pretreated with 50 umol/kg, ip prolyl oligopeptidase inhibitor KYP-2047 10 mins before compound dosing by SPECT analysis; format: ADME, organism-based; conditions: in vivo
# Outline: (§3)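 Male mice given 3.6 MBq tracer i.v. via lateral tail vein; blocking groups got POP inhibitor i.p. (50 µmol/kg, 10 mL/kg, 1% DMSO in 0.9% NaCl) 10 min before. Heparinized cardiac blood on ice, gamma-counted, spun 5 min at 2000 g; plasma counted, precipitated with 1.5 volumes acetonitrile, respun; cell-bound, protein-bound and free fractions expressed as % of blood activity; n = 3.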
# Blood [6] = test: Biodistribution in C57Bl/6JRccHsd mouse blood at 2.86 +/- 1.26 MBq, iv measured at 80 mins by SPECT analysis; format: ADME, organism-based; conditions: in vivo; outline: as §1
# Spleen [7] = test: Biodistribution in C57Bl/6JRccHsd mouse spleen at 2.86 +/- 1.26 MBq, iv measured at 80 mins post dose pretreated with 50 umol/kg, ip prolyl oligopeptidase inhibitor KYP-2047 10 mins before compound dosing by SPECT analysis; format: ADME, organism-based; conditions: in vivo; outline: as §1
# [8] = Fraction unbound in iv dosed C57Bl/6JRccHsd mouse plasma measured at 160 mins; format: ADME, organism-based; outline: as §2
# Mus musculus [9] = test: Retention time in C57Bl/6JRccHsd mouse plasma at 3.6 MBq, iv measured at 20 mins by HPLC analysis; format: ADME, organism-based
# Outline: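 Male mice given 3.6 MBq i.v.; cardiac plasma deproteinized with acetonitrile, supernatant run on C18 radio-HPLC gradient, 0.65 min fractions gamma-counted, activity expressed as cpm/total cpm.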
# Heart = test: Biodistribution in C57Bl/6JRccHsd mouse heart at 2.86 +/- 1.26 MBq, iv measured at 80 mins post dose pretreated with 50 umol/kg, ip prolyl oligopeptidase inhibitor KYP-2047 10 mins before compound dosing by SPECT analysis; format: ADME, organism-based; conditions: in vivo; outline: as §1
# Blood [10] = test: Biodistribution in C57Bl/6JRccHsd mouse blood at 2.86 +/- 1.26 MBq, iv measured at 20 mins post dose pretreated with 50 umol/kg, ip prolyl oligopeptidase inhibitor KYP-2047 10 mins before compound dosing by SPECT analysis; format: ADME, organism-based; conditions: in vivo; outline: as §1
# Mus musculus [11] = test: Biodistribution in C57Bl/6JRccHsd mouse tongue at 2.86 +/- 1.26 MBq, iv measured at 80 mins by SPECT analysis; format: ADME, organism-based; conditions: in vivo; outline: as §1
# [12] = Drug uptake in iv dosed C57Bl/6JRccHsd mouse blood cells measured at 80 mins; format: ADME, organism-based; conditions: in vivo; outline: as §2
# Mus musculus [13] = test: Biodistribution in C57Bl/6JRccHsd mouse testis at 2.86 +/- 1.26 MBq, iv measured at 80 mins by SPECT analysis; format: ADME, organism-based; conditions: in vivo; outline: as §1
# [14] = Fraction unbound in iv dosed C57Bl/6JRccHsd mouse plasma measured at 40 mins; format: ADME, organism-based; outline: as §3
# Brain [15] = test: Biodistribution in C57Bl/6JRccHsd mouse brain at 2.86 +/- 1.26 MBq, iv measured at 5 mins by SPECT analysis; format: ADME, organism-based; conditions: in vivo; outline: as §1
# [16] = Plasma protein binding in iv dosed C57Bl/6JRccHsd mouse measured at 20 mins; format: ADME, organism-based; conditions: read-out: PPB (converted); outline: as §3
# [17] = Fraction unbound in iv dosed C57Bl/6JRccHsd mouse plasma measured at 20 mins; format: ADME, organism-based; outline: as §2
# [18] = Drug uptake in iv dosed C57Bl/6JRccHsd mouse blood cells measured at 20 mins post dose pretreated with 50 umol/kg, ip prolyl oligopeptidase inhibitor KYP-2047 10 mins before compound dosing by SPECT analysis; format: ADME, organism-based; conditions: in vivo; outline: as §2
# Plasma = test: Stability in human plasma at 2.5 MBq/ml up to 120 mins by HPLC analysis; format: ADME, cell-free; conditions: 2 h
# Blood [19] = test: Biodistribution in C57Bl/6JRccHsd mouse blood at 2.86 +/- 1.26 MBq, iv measured at 40 mins by SPECT analysis; format: ADME, organism-based; conditions: in vivo; outline: as §1
# Liver = test: Biodistribution in C57Bl/6JRccHsd mouse liver at 2.86 +/- 1.26 MBq, iv measured at 80 mins by SPECT analysis; format: ADME, organism-based; conditions: in vivo; outline: as §1
# Blood [20] = test: Biodistribution in C57Bl/6JRccHsd mouse blood at 2.86 +/- 1.26 MBq, iv measured at 80 mins post dose pretreated with 50 umol/kg, ip prolyl oligopeptidase inhibitor KYP-2047 10 mins before compound dosing by SPECT analysis; format: ADME, organism-based; conditions: in vivo; outline: as §1
# Mus musculus [21] = test: Biodistribution in C57Bl/6JRccHsd mouse salivary gland at 2.86 +/- 1.26 MBq, iv measured at 80 mins post dose pretreated with 50 umol/kg, ip prolyl oligopeptidase inhibitor KYP-2047 10 mins before compound dosing by SPECT analysis; format: ADME, organism-based; conditions: in vivo; outline: as §1
# [22] = Plasma protein binding in iv dosed C57Bl/6JRccHsd mouse measured at 40 mins; format: ADME, organism-based; conditions: read-out: PPB (converted); outline: as §3
# Brain [23] = test: Biodistribution in C57Bl/6JRccHsd mouse brain at 2.86 +/- 1.26 MBq, iv measured at 40 mins by SPECT analysis; format: ADME, organism-based; conditions: in vivo; outline: as §1
# Lung = test: Biodistribution in C57Bl/6JRccHsd mouse lung at 2.86 +/- 1.26 MBq, iv measured at 80 mins post dose pretreated with 50 umol/kg, ip prolyl oligopeptidase inhibitor KYP-2047 10 mins before compound dosing by SPECT analysis; format: ADME, organism-based; conditions: in vivo; outline: as §1
# Muscle tissue = test: Biodistribution in C57Bl/6JRccHsd mouse muscle at 2.86 +/- 1.26 MBq, iv measured at 80 mins by SPECT analysis; format: ADME, organism-based; conditions: in vivo; outline: as §1
smiles,measurement,setting,value
N#C[C@@H]1CCCN1C(=O)[C@@H]1CCCN1C(=O)CCCc1ccc([123I])cc1,Drug uptake,Blood [1],1 % ID/g
same,fraction unbound at 160 min,[2],0.58
same,Drug uptake,Spleen [3],10.56 % ID/g
same,Drug uptake,Mus musculus [4],1.44 % ID/g
same,PPB,[5],0%
same,Drug uptake,Blood [6],2.1 % ID/g
same,Drug uptake,Spleen [7],0.92 % ID/g
same,fraction unbound at 160 min,[8],0.26
same,Retention_time,Mus musculus [9],7.15 min
same,Drug uptake,Heart,1.34 % ID/g
same,Drug uptake,Blood [10],10.9 % ID/g
same,Drug uptake,Mus musculus [11],4.43 % ID/g
same,Drug uptake,[12],84%
same,Drug uptake,Mus musculus [13],0.55 % ID/g
same,fraction unbound at 40 min,[14],0.08
same,Drug uptake,Brain [15],0.43 %ID
same,fraction unbound at 20 min,[16],0.98
same,fraction unbound at 20 min,[17],0.03
same,Drug uptake,[18],53%
same,Stability,Plasma,Stable
same,Drug uptake,Blood [19],7.6 % ID/g
same,Drug uptake,Liver,20.1 % ID/g
same,Drug uptake,Blood [20],2.69 % ID/g
same,Drug uptake,Mus musculus [21],1.52 % ID/g
same,fraction unbound at 40 min,[22],0.98
same,Drug uptake,Brain [23],0.76 %ID
same,Drug uptake,Lung,1.54 % ID/g
same,Drug uptake,Muscle tissue,2.15 % ID/g
